This is a sample that favours compounds with a hit; in the whole collection about 3.9% have one here.
CRFBP-R2 block = antagonists of CRF-binding protein/CRF-R2 receptor complex. hit rate 0.59% among 350,000. inhibition, % at 11.8 µM. HEK293 CRF-R2/CRF-BP, CRF-induced calcium fluorescence;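 active means inhibition of the ligand-induced calcium signal above about 50% at the single tested concentration, limit read from the data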
ANO1 block = inhibitors of mouse TMEM16A calcium-activated chloride channel; AID 588511; hit rate 1.2% among 310,000; Q8BHY3; normalized B-score (activity score, 25-100; higher = stronger inhibition) at 10 µM; HEK293 TMEM16A/YFP iodide influx fluorescence, ionomycin;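 active means ratio plate-corrected score three or more library SD toward inhibition, starting fluorescence score within five deviations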;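 further: score derived from kinetic fluorescence span divided by baseline fluorescence per well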
CRFBP-R2 agonist = CRF-BP/CRF-R2 complex agonism. HEK293 CRF-R2/CRF-BP, calcium dye fluorescence (FLIPR); percent of saturating CRF peptide response. hit rate 0.46% among 350,000. activation, % at 13.2 µM;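 active means activation of at least 50%, plus an integration ratio under a set limit after plate pattern correction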;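 further: plate controls were neutral control wells without compound for no effect and CRF at EC100 for full effect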
TAAR1 antagonist = human TAAR1 antagonism | Q96RJ0 | CHO RD-HGA16 TAAR1, Fluo-8 calcium fluorescence, antagonist | inhibition, % at 3 µM | hit rate 1.5% among 360,000 | AID 624466;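 active means inhibition above a per-plate cutoff, the mean inhibition of test compounds on that plate plus 3 SD, cut at about 49% in these data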;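 further: 0% = DMSO plus EC80 beta-PEA response and 100% = DMSO alone without agonist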
Target sequence (Q96RJ0 whole entry, looked up): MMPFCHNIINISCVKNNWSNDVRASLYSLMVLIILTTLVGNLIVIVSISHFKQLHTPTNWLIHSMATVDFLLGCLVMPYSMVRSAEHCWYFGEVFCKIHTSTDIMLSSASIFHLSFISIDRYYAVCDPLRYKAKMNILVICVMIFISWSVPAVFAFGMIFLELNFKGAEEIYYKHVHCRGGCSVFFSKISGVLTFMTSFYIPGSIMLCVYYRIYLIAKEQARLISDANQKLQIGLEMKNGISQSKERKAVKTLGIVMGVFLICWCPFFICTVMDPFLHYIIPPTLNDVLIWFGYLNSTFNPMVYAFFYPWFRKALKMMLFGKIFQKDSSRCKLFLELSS
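System: CHO RD-HGA16 cells bearing hTAAR1. Reagent: EC80 β-phenethylamine stimulus. Schedule: seeding 17-24 h prior, 75-min 37 °C, 30-min RT dye loading. Signal: Fluo-8 intracellular calcium dye fluorescence, real-time kinetic reads. Read-out: % inhibition from peak post-agonist over basal fluorescence ratio. Benchmarks: vehicle wells and EC80 agonist wells. Replicates: n of 1.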
TAAR1 ag = agonists of human TAAR1; Q96RJ0; AID 624467; CHO RD-HGA16 TAAR1, Fluo-8 calcium fluorescence; vehicle wells 0%, saturating PEA agonist 100%; hit rate 0.99% among 360,000; activation, % at 3 µM;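 active means activation above the mean activation of all test compounds in the run plus 3 SD, cut at about 38% in these data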
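Signal – calcium-sensitive Fluo-8 signal, excitation 470-495, emission 515-575 nm · System – RD-HGA16 (CHO) cells co-expressing Gα16 and hTAAR1 · Incubation – 17-24 h seeding, 75 min 37 °C dye, 30 min RT · Compound dosing – 3 µM single concentration · Repeats – no replicates (n 1)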
ANO1 activ = activators or potentiators of mouse TMEM16A chloride channel; B-score at 10 µM; hit rate 0.3% among 340,000; HEK293 TMEM16A/YFP-H148Q/I152L, iodide quench fluorescence; active compounds read low; Q8BHY3;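 active means fluorescence-ratio B-score plate-corrected deviation score at least 3 library SD below zero, with starting fluorescence score within 5 deviations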;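 further: channel opened by trigger with iodide after compound preincubation; score built on the fluorescence ratio of max minus min over baseline; more negative score means more quench and so TMEM16A activation or potentiation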
Numbers without * were called inactive; i = inactive; x = not tested or not shown.

SMILES | CRFBP-R2 block | ANO1 block | CRFBP-R2 agonist | TAAR1 antagonist | TAAR1 ag | ANO1 activ
COc1ccc(NC(=O)c2nnn(CC(=O)Nc3ccccc3OC)c2N)c(OC)c1 | -8 | i | 1 | -14 | 7 | i
Nc1nc(Nc2ccccc2)nc2c1ncn2[C@@H]1O[C@H](CO)[C@@H](O)[C@H]1O | -7 | i | 2 | -14 | 2 | i
CCN(CC)S(=O)(=O)c1ccc(C(=O)Nc2cc(C)cc(C)c2)cc1 | 19 | i | 0 | 12 | 8 | i
COc1ccc2c(n1)Sc1nc3ccccc3nc1N2 | -189 | i | 228* | 17 | 22 | i
Nc1nc2ccccc2cc1C(=O)NCc1cccs1 | x | x | x | 23 | 3 | x
Cc1nn(CC(O)COc2ccc3c(c2)CCC3)c(C)c1Br (stereo not given) | -15 | i | 0 | 11 | 8 | i
Cc1ccc(N2CC(C(=O)Nc3nc4ccc(S(C)(=O)=O)cc4s3)CC2=O)cc1C (stereo not given) | -4 | i | -2 | 17 | -3 | i
COC(=O)C1=C(C)N(C)C(C)=C(C(=O)OC)C1c1ccc(F)c(Br)c1 | 55* | i | -8 | 25 | 6 | i
O=C(NCCC1=CCCCC1)c1cc(COc2c(F)cccc2F)on1 | -12 | i | 0 | -17 | 8 | i
COc1ccc(C(=O)Nc2cc(C(F)(F)F)ccc2-n2cncn2)cc1 | -25 | i | 4 | -17 | 0 | i
Cc1n[nH]c(=O)nc1NCCc1ccccc1 | 0 | i | 0 | 0 | 40* | i
COc1ccc(C2=NOC(Cn3nc(C(=O)NCc4cccc(C(F)(F)F)c4)cc3-c3ccccc3)C2)cc1 (stereo not given) | -8 | i | 3 | 55* | 11 | i
Cc1c(C(=O)NC2CCCC2)oc2ccccc12 | -5 | x | -1 | -4 | 10 | i
Cc1nc2c(s1)sc1ccccc12 | 51* | i | 1 | -5 | 1 | i
Cc1cc(N/N=C/c2ccc(O)c(C)c2O)nc(-c2ccccc2O)n1 | -3 | i | 0 | 57* | 13 | i
CC(C)C[C@H](NC(=O)c1nc[nH]c1C(=O)N[C@@H](CCCCNC(=O)OC(C)(C)C)C(=O)OC(C)(C)C)C(=O)OC(C)(C)C | 25 | i | 3 | -4 | 7 | -5*
Cc1cc(-c2csc(N)n2)c(C)n1CCC(C)C | 0 | i | 1 | -11 | 2 | i
CC(=O)c1c(C)[nH]c(C(=O)OCC(=O)Nc2cc(Cl)ccc2[N+](=O)[O-])c1C | -47 | i | -2 | 51* | 16 | i
C/C(=C\c1ccccc1)CN1CCC(C(=O)N2CCCCC2)CC1 | 96* | i | -3 | -14 | 2 | i
O=C1N/C(=C\c2ccc(O)cc2)C(=O)c2ccccc21 | -49 | 25* | 15 | x | x | i
c1ccc(COn2nnc3ccccc32)c(COn2nnc3ccccc32)c1 | 11 | i | 3 | 55* | 8 | i
Cc1c(Cl)sn(-c2ccc(Cl)cc2)c1=O | -27 | x | 0 | 61* | 12 | -14*
COc1ccc(S(=O)(=O)N(C)C[C@H]2Oc3c(NC(=O)Nc4c(C)noc4C)cccc3C(=O)N([C@H](C)CO)C[C@@H]2C)cc1 | 10 | x | 2 | -1 | 4 | i
CCOc1ccc(NC(=O)CN(C)C(=O)Cc2c(C)nc3ccccc3c2C)cc1OCC | 0 | i | 0 | -1 | 1 | i
NC(=O)c1ccc(NS(=O)(=O)c2ccc(Br)s2)cc1 | 5 | x | 2 | -30 | 6 | -21*
SMILES | CRFBP-R2 block | ANO1 block | CRFBP-R2 agonist | TAAR1 antagonist | TAAR1 ag | ANO1 activ
CCOc1ccc(N2C(=O)CC(NCCNc3ccc([N+](=O)[O-])cn3)C2=O)cc1 (stereo not given) | 10 | 25* | 1 | -17 | 3 | i
CC(=O)Nc1ccc(NC(=O)CSc2ccc(-c3ccc4c(c3)OCO4)nn2)cc1 | 39 | i | -3 | -17 | 3 | i
CC(C)CNC(=O)CSc1nnc(-c2ccc(Cl)cc2)n1N | 17 | i | -2 | -6 | 1 | i
Cc1nc(N2CCN(C(=O)COc3ccccc3)CC2)c2c(C)c(C)sc2n1 | -4 | 100* | -2 | 7 | -1 | i
COc1ccccc1C1CN=NC12CCCc1ccccc1C2=O (stereo not given) | -10 | i | 2 | 14 | 11 | i
CC(C)(C)OC(=O)NCCCCCc1cn([C@@H](CO)C(=O)NCCCCCCCCCCC(=O)N2CCN(C(=O)OC(C)(C)C)CC2)nn1 | 31 | 100* | -2 | 87* | 35 | i
CS(=O)(=O)N(CC(=O)N1CCCC1)c1ccccc1Br | 2 | i | 0 | -18 | 12 | i
COC(=O)Cn1c(=NC(=O)c2cccc(OC)c2)sc2cc(OC)ccc21 | -32 | i | 0 | 49* | 6 | i
Cc1ccccc1C(=O)Nc1ccc(-c2nc3ccc(C(=O)c4ccccc4)cc3[nH]2)cc1 | 10 | i | 3 | 103* | 17 | i
c1ccc(COc2ncnc3c2ncn3CCCN2CCN(c3ncccn3)CC2)cc1 | -3 | x | 0 | -9 | -2 | x
Cc1ccc2c(CC(=O)NCC3(N4CCOCC4)CCCCC3)coc2c1C | -2 | x | 1 | -21 | 2 | i
CCOC(=O)Cc1csc(NC(=O)c2ccc([N+](=O)[O-])cc2[N+](=O)[O-])n1 | -1 | i | 2 | -18 | 7 | i
NS(=O)(=O)c1ccc(NC(=O)COC(=O)c2cnc(Cl)c(Cl)c2)cc1 | -10 | i | 1 | 25 | 33 | i
COc1ccc(Oc2ccc(C(F)(F)F)cc2NC(=O)c2ccc(OC)cc2)cc1 | 52* | i | 6 | -30 | 7 | i
COc1ccc(C2CC(C(F)(F)F)n3nc(CO)c(Cl)c3N2)cc1OC (stereo not given) | 7 | i | -1 | -1 | 3 | -14*
COc1ccc(CNC(=O)C(c2ccco2)N(C(=O)c2snc(C(N)=O)c2N)c2cccc(OC)c2)cc1 (stereo not given) | -13 | i | -1 | 20 | 5 | i
Cc1ccccc1-n1nc(-c2cccnc2)cc1C(=O)NN | -4 | i | 1 | 8 | -1 | i
CCOc1ccc(Br)cc1S(=O)(=O)NC(=O)c1ccccc1 | -6 | i | 0 | -2 | 1 | i
CC(C)NC(=O)C1(C)CCN1C(=O)c1ccc(F)c(Cl)c1 (stereo not given) | x | x | x | 6 | 1 | x
COc1ccc(CNC(=O)Nc2nc(C(N)Cc3ccc(Cl)cc3)cs2)cc1 (stereo not given) | x | x | x | 66* | 50* | x
COC[C@@H]1CCCN1c1ccc2c(c1)O[C@@H](COCc1ccccc1)CN([C@H](C)c1ccccc1)S2(=O)=O | x | x | x | -16 | 0 | x
CC(C)[C@H](CO)N(Cc1cccc(F)c1)c1nc(Nc2cccc(Cl)c2)c2ncn(C(C)C)c2n1 | -15 | i | -1 | 73* | 53* | i

Compound activity as filed in PubChem.
